Out of some 2,500 compounds screened, about 460 (18%) were called active. The list is a sample of the results. Values without a mark were called inactive.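 Rule for the calls: active = mean activation above a cutoff of low control average plus 3 SD from the earlier screen (cut at about 12% in these data); inactive = the rest.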

Drawing on PubChem BioAssay AID504382 (The Scripps Research Institute Molecular Screening Center, 2011), this text covers fluorescence artifact activation for 60 molecules.

This assay is described as follows: compound fluorescence interference without thin filaments, confirmation, artefact control for cardiac RTF calcium sensitizer project, biochemical (AID 504382). As to conditions: IANBD fluorescence interference counterscreen, buffer, EC20 Ca2+; at 7.2 µM; hits give high values; scaled: EC20 calcium 0, EC100 calcium 100. Put shortly:
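Medium: MOPS buffer, 190 mM, with KCl, MgCl2, EGTA, NTA, DTT, pH 7.20; Dosing: one dose of 7.2 µM, 0.7% DMSO; Probe or stimulus: calcium at EC20 level, 0.472 mM final; Incubation: 15 min, 25 °C; Evaluation: compound fluorescence interference relative to control well signal range; Signal: fluorescence, 480/540 nm.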
`COc1ccc(C(=O)Nc2ccccc2-c2ccccc2)cc1Cl`: the fluorescence artifact activation was 0.15%.

Take `NC(N)=NCc1cccc(I)c1`: the fluorescence artifact activation was 0.57%.

With `Fc1ccc(CNC(=S)NCc2ccc(F)cc2)cc1`, the fluorescence artifact activation is 12.3% (active).

As to `COc1cc(/C=C2\SC(=Nc3ccc(Cl)c(C(=O)O)c3)NC2=O)c(Br)c(Br)c1O`, the fluorescence artifact activation was 17.6% (active).

Turning to `O=C(COC(=O)c1cc(-c2cccc3ccccc23)nc2ccccc12)NC1CCS(=O)(=O)C1` (stereo not given), the fluorescence artifact activation is 0.37%.

Consider `O=C(O)C1CC(O)CN1C(=O)c1ccco1` (stereo not given), for which the fluorescence artifact activation is 0.06%.

Take `CN(C)CCCN1C(=O)c2cccc3c([N+](=O)[O-])ccc(c23)C1=O`: the fluorescence artifact activation was 14.2% (active).

For the molecule `CCOC(=O)/C(C#N)=C\c1ccc(N2CCN(C/C=C/c3ccccc3)CC2)cc1`, the fluorescence artifact activation was 0.17%.

As for `Cc1ccc(C2C(C(=O)c3cccs3)=C(O)C(=O)N2c2nnc(C)s2)cc1` (stereo not given), the fluorescence artifact activation was 17.5% (active).

Take `N#CC1=C(N)SC(N)=C(C#N)C1c1cccc(O)c1`: the fluorescence artifact activation is 0.07%.

For the molecule `CCN(CC)c1ccc(/C=c2\sc3nnc(-c4ccccc4Cl)n3c2=O)cc1`, the fluorescence artifact activation was 13.8% (active).

For `CCCN1C(=O)S/C(=C\c2ccc(N3CCOCC3)o2)C1=O`, the fluorescence artifact activation is 0.73%.

With `Cn1cc(/C=C2\SC(=S)N(N3CCOCC3)C2=O)c2ccccc21`, the fluorescence artifact activation was 0.4%.

As to `O=C(O)c1ccc(O)c(O)c1`, the fluorescence artifact activation is -0.01%.

Turning to `O=C(C1=C[C@@H](c2ccc(Br)cc2)C[C@@H](OCc2ccc(CO)cc2)O1)N1CCN(Cc2ccc3c(c2)OCO3)CC1`, the fluorescence artifact activation was 0.02%.

On to `CC(=O)N(c1ccccc1)C1SC(=O)N(c2ccccc2)C1=O` (stereo not given), for which the fluorescence artifact activation is 0.05%.

For `Nc1c(S(=O)(=O)c2ccccc2)c2nc3ccccc3nc2n1Cc1ccco1`, the fluorescence artifact activation was 22.8% (active).

On to `Cc1c(N2C(=O)/C(=C\c3ccc(N(C)C)cc3)N(C)C2=S)c(=O)n(-c2ccccc2)n1C`, for which the fluorescence artifact activation is 0.17%.

As to `N#CC1(C#N)C(c2ccccc2)OC23CCCCC2C1(C#N)C(=N)O3` (stereo not given), the fluorescence artifact activation is 0.04%.

With `CC1(C)c2ccccc2N2CC(=O)N(CC(N)=O)C21C` (stereo not given), the fluorescence artifact activation was 20.9% (active).

As to `CCN1C(=O)c2cccc3c(N)ccc(c23)C1=O`, the fluorescence artifact activation was 0.02%.

For `CN1c2ccccc2C(O)=C(C(=S)Nc2ccc(F)c(Cl)c2)S1(=O)=O`, the fluorescence artifact activation was 13.6% (active).

On to `O=C(O)c1ccc(NC(=S)NC(=O)c2ccc(-c3ccccc3)cc2)cc1`, for which the fluorescence artifact activation was 9.94%.

`CC(=O)c1ccc(S(=O)(=O)Nc2ccc(C(=O)N3CCC3)cc2)cc1`: the fluorescence artifact activation was 0.27%.

Take `O=c1[nH][nH]c(C(F)(F)F)c1C=Nc1cccc(Cl)c1`: the fluorescence artifact activation is 1.19%.

`O=C1CCC[C@@H]2Cc3nc4ccc(O)cc4cc3[C@@H]3CCN1[C@H]23`: the fluorescence artifact activation is 1.03%.

As to `CSc1nc2c(c(=O)[nH]c(=O)n2C)n1CCCc1ccccc1`, the fluorescence artifact activation is 0.1%.

`COc1ccc(C(=O)O)cc1S(=O)(=O)NCCc1ccccn1`: the fluorescence artifact activation was 0.58%.

Turning to `CN1C(=CC=C2C=C(I)C(=O)C(I)=C2)C(C)(C)c2ccccc21`, the fluorescence artifact activation is 0.22%.

With `CCSc1nnc(-c2sc3nnc(-c4ccccc4)c(-c4ccccc4)c3c2N)o1`, the fluorescence artifact activation was 0.15%.

Take `O=C(CCc1nc2sc3c(c2c(=O)[nH]1)CCCC3)Nc1ccccc1Cl`: the fluorescence artifact activation was 31.9% (active).

In the case of `Cc1cc(C)c2c(SC(C)C)nc(N)nc2n1`, the fluorescence artifact activation is 5.3%.

Regarding `Nc1ccn([C@H]2C[C@H](O)[C@@H](CO)O2)c(=O)n1`, the fluorescence artifact activation is 0.1%.

Consider `COc1cc2c3nnc(-c4ccc(F)cc4)c-3cn(Cc3cccc(F)c3)c2cc1OC`, for which the fluorescence artifact activation is 124% (active).

`O=S1(=O)CCOC[C@H](CC2CCCCC2)N1Cc1ccccc1`: the fluorescence artifact activation is 0.05%.

Take `O=C(c1cccc(F)c1)N1CCN(C(=O)c2cc(-c3ccc(Cl)cc3Cl)on2)CC1`: the fluorescence artifact activation was 0.33%.

Turning to `COc1cc(OC)c(C2N(c3ccc(Cl)c(Cl)c3)C(=O)C3CCCN32)cc1OC` (stereo not given), the fluorescence artifact activation was -0.1%.

Regarding `CC1(C)CC2CC(C)(CN2CC(=O)C(C#N)c2ccccc2)C1` (stereo not given), the fluorescence artifact activation was 0.12%.

For `CCOc1ccc(Nc2nc(N)c([N+](=O)[O-])c(NCc3ccccc3)n2)cc1`, the fluorescence artifact activation was 0.09%.

On to `C=CCNC(=S)NNC(=O)c1ccc(OCC(C)C)cc1`, for which the fluorescence artifact activation is 0.28%.

Consider `Cc1onc(-c2ccccc2Cl)c1C(=O)N(Cc1ccc(N(C)C)cc1)C(C)C`, for which the fluorescence artifact activation was 2.44%.

As for `COc1ccc(/C=N/Nc2ncc(C(F)(F)F)cc2Cl)cc1OC`, the fluorescence artifact activation is -0.02%.

As for `CC(=O)Nc1cccc(C(=O)/C=C/c2ccc(N(C)C)cc2)c1`, the fluorescence artifact activation was 6.61%.

In the case of `O=C1NC(c2cccc([N+](=O)[O-])c2)Oc2ccccc21` (stereo not given), the fluorescence artifact activation was -0.04%.

In the case of `Cc1cccc(/C=N/n2c(-c3ccncc3)n[nH]c2=S)c1`, the fluorescence artifact activation was 7.13%.

For `CCOc1cc(/C=C2\NC(=O)NC2=O)cc([N+](=O)[O-])c1O`, the fluorescence artifact activation was 0.01%.

`CN(C)c1ccc(/C=C/c2cc[n+](C)cc2)cc1`: the fluorescence artifact activation is 14.5% (active).

Turning to `COc1ccc(CC/C(C)=N\NC(N)=O)cc1`, the fluorescence artifact activation was 1.07%.

With `COC(=O)C(=N/Nc1ccccc1C(=O)OC)/C(C)=N/O`, the fluorescence artifact activation is 6.02%.

On to `COc1cc(NC(=O)CSc2nc3ccccc3n2-c2ccccc2)c(C)cc1[N+](=O)[O-]`, for which the fluorescence artifact activation was 0.03%.

With `CCCCn1c(N)c(N(CC(C)C)C(=O)Cc2ccc(S(=O)(=O)N3CCOCC3)s2)c(=O)[nH]c1=O`, the fluorescence artifact activation is 3.01%.

With `COc1cccc(C(=O)Nc2cc(C(=O)NCc3ccc(C)cc3)ccc2N2CCC3(CC2)CC(c2cccc(Br)c2)=NO3)c1`, the fluorescence artifact activation was -0.03%.

For the molecule `CCOc1ccccc1C1C(C#N)=C(N)SC(N)=C1C#N`, the fluorescence artifact activation is 0.08%.

With `Cc1ccc(/C=C/C(=O)N2CCN(S(=O)(=O)c3ccc(C)c(C)c3)CC2)o1`, the fluorescence artifact activation was 2.09%.

Consider `Cc1ccccc1-n1nnnc1SCC(C)C`, for which the fluorescence artifact activation is 32.8% (active).

As to `Cc1ccsc1C1NC(=O)c2c(sc3c2CCN(C)C3)N1` (stereo not given), the fluorescence artifact activation was 28.8% (active).

For `CCOC(=O)c1cc2c(s1)-c1ccccc1CC2`, the fluorescence artifact activation is 0.55%.

Take `O=C(Nc1ccccc1)C1CC2CCCC(C1)C2=O` (stereo not given): the fluorescence artifact activation is 2.4%.

As for `COc1cc2c(cc1OC)CN(Cc1cc(=O)oc3cc(C)c(C)cc13)CC2`, the fluorescence artifact activation is -0.02%.

With `CC(=O)Nc1ccc(NC(=O)C(C)OC(=O)/C(C#N)=C/c2ccc(N(C)C)cc2)cc1` (stereo not given), the fluorescence artifact activation was 2.64%.
